From ChEMBL document CHEMBL5385970, “Design, synthesis, and evaluation of novel ferrostatin derivatives for the prevention of HG-induced VEC ferroptosis” (RSC Med Chem, 2024)
pEC50, pIC50: −log10 of the molar value. In brackets after ≈: the same amount, converted by molar mass. Activity calls are given as the source filed them. The calls are words filed in the database; no cut-off is given here.

Experiments:
HUVEC [1] = assay: Cytotoxicity against human HUVEC cells assessed as reduction in erastin-induced cell survival at 10 uM measured for 24 hrs by SRB assay; assay type: toxicity, cell-based
Summary of the method: (§1)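 HUVECs (gelatin-coated dishes, M199 with 20% bovine serum and FGF2, 37 °C, 5% CO2) seeded in 96-well plates and incubated overnight. Treated 24 h with 10 μM erastin alone or with compound (10 μM, or a range of concentrations). Cells fixed with TCA, stained with 0.4% SRB in 1% acetic acid, dissolved in 10 mM Tris pH 10.5, A540 read. Survival computed relative to blank and untreated control. At least three separate experiments.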

HUVEC [2] = assay: Anti-ferroptotic activity against Erastin-induced ferroptosis in human HUVEC cells assessed as cell viability incubated for 24 hrs by SRB assay; assay type: functional, cell-based; summary of the method: as §1
[3] = Antioxidant activity assessed as DPPH radical scavenging activity incubated for 30 mins; assay type: functional
Summary of the method: (§2)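 DPPH at 100 μM in ethanol (180 μL) mixed with compound in DMSO (20 μL), giving 50 μM final compound. Kept 30 min in the dark at room temperature, then A517 read to obtain DPPH clearance. For IC50, a concentration gradient of compound was tested and the curve fitted.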

[4] = Kinetic solubility of compound in PBS buffer at pH7.4 incubated for; assay type: physicochemical; details: pH 7.4, read-out: Kinetic_solubility
Summary of the method: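 DMSO stocks ([…]) were diluted 4 μL into 196 μL of 10 mM PBS pH 7.4, giving final concentrations of 3.13–200 μM. Plate shaken for 10 s and incubated 2 h at 37 °C. Solubility taken as the highest concentration with no measurable turbidity.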

[5] = Antioxidant activity assessed as DPPH radical scavenging activity at 50 uM incubated for 30 mins relative to control; assay type: functional; summary of the method: as §2
HUVEC [6] = assay: Cytotoxicity against human HUVEC cells assessed as high glucose-induced cell survival at 10 uM measured for 24 hrs by SRB assay; assay type: toxicity, cell-based
Summary of the method: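 HUVECs in M199 with 20% bovine serum and FGF2, plated in 96-well plates, incubated overnight. Exposed to 30 mM high glucose alone or with 10 μM compound for 24 h. Viability by SRB (TCA fixation, 0.4% SRB stain, Tris pH 10.5 solubilisation, A540). Survival expressed relative to blank and untreated control. n = 3.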

HUVEC [7] = assay: Induction of mitochondrial damage in high glucose-induced human HUVEC cells assessed as increase in monomer formation at 10 uM incubated for 24 hrs by JC-1 staining based flow cytometry analysis; assay type: functional, cell-based
HUVEC [8] = assay: Upregulation of GPX4 expression in high glucose-induced human HUVEC cells at 10 uM incubated for 24 hrs by Western blot analysis; assay type: functional, cell-based
Summary of the method: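 HUVECs exposed 24 h to 30 mM high glucose and 10 μM compound, then lysed in RIPA. Protein by BCA; 15 μg per lane run on 12% SDS-PAGE and blotted to PVDF. Probed with anti-GPX4 (1:1000) and anti-β-actin (1:5000) overnight at 4 °C, detected by ECL, and quantified by densitometry. Untreated cells normalized to 1; n = 3.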

HUVEC [9] = assay: Anti-ferroptotic activity against human HUVEC cells assessed as decrease in intracellular ferrous ion level at 10 uM incubated for 24 hrs by ferroOrange probe based analysis; assay type: functional, cell-based
Summary of the method: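 After 24 h with 30 mM high glucose and 10 μM compound, HUVECs were washed three times in serum-free medium. Loaded with 1 μM FerroOrange for 30 min at 37 °C, 5% CO2, then imaged by fluorescence microscopy. Ferrous ion signal quantified relative to untreated control set to 1; n = 3.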

HUVEC [10] = assay: Anti-ferroptotic activity against human HUVEC cells assessed as decrease in LPO level at 10 uM incubated for 24 hrs; assay type: functional, cell-based
Summary of the method: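 HUVECs given 30 mM high glucose plus 10 μM compound for 24 h. Cells collected, extracted and sonicated on ice (3 s on, 7 s off, 3 min total), then spun 8000 × g for 10 min at 4 °C. LPO measured in the supernatant with a kit. Values relative to untreated cells set to 1; n = 3.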

HUVEC [11] = assay: Anti-ferroptotic activity against human HUVEC cells assessed as decrease in MDA level at 10 uM incubated for 24 hrs; assay type: functional, cell-based
Summary of the method: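 Cells were HUVECs under 30 mM high glucose with 10 μM compound, 24 h. Lysed in Western/IP lysis buffer and spun 10 000 × g for 10 min. MDA measured by kit in the supernatant and normalized to mg protein. Expressed relative to untreated control set to 1; n = 3.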

[12] = Microsomal stability in human liver microsome assessed as parent compound remaining measured after 60 mins in absence of NADPH by LC-MS/MS analysis; assay type: ADME; details: liver microsomes, read-out: Stability
Summary of the method: (§3)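 Compound at 1 μM final was incubated at 37 °C with liver microsomes (human, rat or mouse) in pH 7.4 buffer, with and without NADPH. Verapamil served as reference. Samples taken at 0–60 min and quenched in acetonitrile with tolbutamide internal standard. Analysed by LC-MS/MS on a C18 column with a water/acetonitrile 0.1% TFA gradient. Parent remaining reported at 60 min; T1/2 also derived.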

[13] = Microsomal stability in rat liver microsome assessed as parent compound remaining measured after 60 mins in absence of NADPH by LC-MS/MS analysis; assay type: ADME; details: liver microsomes, read-out: Stability; summary of the method: as §3
[14] = Microsomal stability in mouse liver microsome assessed as parent compound remaining measured after 60 mins in absence of NADPH by LC-MS/MS analysis; assay type: ADME; details: liver microsomes, read-out: Stability; summary of the method: as §3
[15] = Microsomal stability in human liver microsome assessed as parent compound remaining measured after 60 mins in presence of NADPH by LC-MS/MS analysis; assay type: ADME; details: liver microsomes, read-out: Stability; summary of the method: as §3
[16] = Microsomal stability in rat liver microsome assessed as parent compound remaining measured after 60 mins in presence of NADPH by LC-MS/MS analysis; assay type: ADME; details: liver microsomes, read-out: Stability; summary of the method: as §3
[17] = Microsomal stability in mouse liver microsome assessed as parent compound remaining measured after 60 mins in presence of NADPH by LC-MS/MS analysis; assay type: ADME; details: liver microsomes, read-out: Stability; summary of the method: as §3
[18] = Microsomal stability in human liver microsome assessed as half life measured upto 60 mins by LC-MS/MS analysis; assay type: ADME; details: liver microsomes
[19] = Microsomal stability in rat liver microsome assessed as half life measured upto 60 mins by LC-MS/MS analysis; assay type: ADME; details: liver microsomes
[20] = Microsomal stability in mouse liver microsome assessed as half life measured upto 60 mins by LC-MS/MS analysis; assay type: ADME; details: liver microsomes
HUVEC [21] = assay: Inhibition of ROS accumulation in high glucose-induced human HUVEC cells at 10 uM incubated for 24 hrs by DCF-DA staining based fluorescence microscopic analysis
HUVEC [22] = assay: Cytotoxicity against human HUVEC cells assessed as reduction in cell viability at 10 uM measured for 24 hrs by SRB assay; assay type: toxicity, cell-based
Summary of the method: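 HUVECs were grown on gelatin-coated dishes in M199 with 20% bovine serum and 10 IU/mL FGF2 at 37 °C, 5% CO2. Cells were seeded in 96-well plates, incubated overnight, then exposed to compound for 24 h. They were TCA-fixed, stained for 10 min with 0.4% SRB in 1% acetic acid, and dissolved in 10 mM Tris (pH 10.5). A540 survival was calculated relative to blank and control, from at least three experiments.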

pIC50 [3]	solubility kinetic [4] [µM]	Compound	Activity (HUVEC [1])	pEC50 (HUVEC [2])	Activity [5] [%]	Activity (HUVEC [6])	further results
4.41	22.2 (≈ 10 µg/mL)	N#Cc1cccc(/C=N/NC(=O)c2ccc(NC3CCCCC3)c(NCc3ccccc3)c2)c1	Non-Toxic	6.21	59.6	Non-Toxic	–
–	–	O=C(N/N=C/c1ccc([N+](=O)[O-])cc1)c1ccc(NC2CCCCC2)c(NCc2ccccc2)c1	Non-Toxic	–	–	–	–
–	–	O=C(N/N=C/c1ccc(Br)cc1)c1ccc(NC2CCCCC2)c(NCc2ccccc2)c1	Non-Toxic	–	–	–	–
–	–	O=C(N/N=C/c1ccc(F)c(Br)c1)c1ccc(NC2CCCCC2)c(NCc2ccccc2)c1	Non-Toxic	–	–	–	–
–	–	O=C(N/N=C/c1cccc(O)c1O)c1ccc(NC2CCCCC2)c(NCc2ccccc2)c1	Toxic	–	–	–	–
4.34	20 (≈ 9.43 µg/mL)	O=C(N/N=C/c1cccc([N+](=O)[O-])c1)c1ccc(NC2CCCCC2)c(NCc2ccccc2)c1	Non-Toxic	6.16	53.3	Non-Toxic	–
4.26	25 (≈ 11.4 µg/mL)	COc1ccccc1/C=N/NC(=O)c1ccc(NC2CCCCC2)c(NCc2ccccc2)c1	Non-Toxic	6.19	57.4	Non-Toxic	–
4.33	6.2 (≈ 2.19 µg/mL)	CCOC(=O)c1ccc(NC2CCCCC2)c(NCc2ccccc2)c1	–	–	56.4	–	–
4.42	20 (≈ 10.7 µg/mL)	O=C(N/N=C/c1ccc(OCc2ccccc2)cc1)c1ccc(NC2CCCCC2)c(NCc2ccccc2)c1	Non-Toxic	6.30	65.9	Non-Toxic	Activity (HUVEC [7]): Active; Activity (HUVEC [8]): Active; Activity (HUVEC [9]): Active; Activity (HUVEC [10]): Active; Activity (HUVEC [11]): Active; remaining at 1 h [12]: 105%; remaining at 1 h [13]: 110%; remaining at 1 h [14]: 38%; remaining at 1 h [15]: 0.6%; remaining at 1 h [16]: 1%; remaining at 1 h [17]: 1%; half-life [18]: 4.9 min; half-life [19]: 9.1 min; half-life [20]: 9 min; Activity (HUVEC [21]): Active
4.27	> 200	CCOC(=O)c1ccc(NC2CCCCC2)c(N)c1	–	6.22	52.5	Non-Toxic	remaining at 1 h [12]: 6%; remaining at 1 h [13]: 4%; remaining at 1 h [14]: 5%; remaining at 1 h [15]: 7.6%; remaining at 1 h [16]: 6.1%; remaining at 1 h [17]: 6.6%; half-life [18]: 16.8 min; half-life [19]: 18.4 min; half-life [20]: 2.7 min
4.33	28.6 (≈ 13.2 µg/mL)	O=C(N/N=C/c1ccc(Cl)cc1)c1ccc(NC2CCCCC2)c(NCc2ccccc2)c1	Non-Toxic	6.14	53.4	Non-Toxic	–
4.25	28.6 (≈ 12.7 µg/mL)	O=C(N/N=C/c1ccc(O)cc1)c1ccc(NC2CCCCC2)c(NCc2ccccc2)c1	Non-Toxic	6.10	53.3	Non-Toxic	–
–	–	O=C(N/N=C/c1ccc(Cl)c(Cl)c1)c1ccc(NC2CCCCC2)c(NCc2ccccc2)c1	Non-Toxic	–	–	–	–
4.23	20 (≈ 10.7 µg/mL)	O=C(N/N=C/c1cccc(OCc2ccccc2)c1)c1ccc(NC2CCCCC2)c(NCc2ccccc2)c1	Non-Toxic	6.17	52.2	Non-Toxic	–
–	–	O=C(N/N=C/c1ccc(F)c([N+](=O)[O-])c1)c1ccc(NC2CCCCC2)c(NCc2ccccc2)c1	Toxic	–	–	–	–
–	–	CN(C)c1ccc(/C=N/NC(=O)c2ccc(NC3CCCCC3)c(NCc3ccccc3)c2)cc1	Non-Toxic	–	–	–	–
–	–	N#Cc1ccc(/C=N/NC(=O)c2ccc(NC3CCCCC3)c(NCc3ccccc3)c2)cc1	Toxic	–	–	–	–
–	–	O=C(N/N=C/c1ccc(N2CCCC2)cc1)c1ccc(NC2CCCCC2)c(NCc2ccccc2)c1	Non-Toxic	–	–	–	–
–	–	O=C(N/N=C/c1ccccc1)c1ccc(NC2CCCCC2)c(NCc2ccccc2)c1	Non-Toxic	–	–	–	–
–	–	COc1cc(/C=N/NC(=O)c2ccc(NC3CCCCC3)c(NCc3ccccc3)c2)cc(OC)c1	Non-Toxic	–	–	–	–
–	–	CCOc1ccccc1-n1c(C(C)N2CCN(C(=O)COc3ccc(Cl)cc3)CC2)nc2ccccc2c1=O (stereo not drawn) [ERASTIN]	–	–	–	–	Activity (HUVEC [22]): 75%
–	–	COc1ccc(/C=N/NC(=O)c2ccc(NC3CCCCC3)c(NCc3ccccc3)c2)c(O)c1	Non-Toxic	–	–	–	–
–	–	O=C(N/N=C/c1ccccc1OCc1ccccc1)c1ccc(NC2CCCCC2)c(NCc2ccccc2)c1	Toxic	–	–	–	–
